Test results taken from ChEMBL document CHEMBL2311274, “Triazole-based inhibitors of geranylgeranyltransferase II” (Bioorg Med Chem Lett, 2013).

Legend:
[1] = Inhibition of recombinant GGTase 2 (unknown origin) by scintillation counting in presence of [3H]GGPP; set-up: species or system Homo sapiens
How it was run: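 Recombinant GGTase II reaction containing radiolabeled GGPP as prenyl donor, a Rab protein as acceptor substrate, and REP. IC50 obtained from inhibition of transfer.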

[2] = system: RPMI-8226; assay: Cytotoxicity against human multiple myeloma RPMI8226 measured after 24 to 48 hrs by MTT assay; assay type: functional, cell-based

IC50 [1] [µM] | Structure (SMILES) | IC50 [2] [µM]
2000 | O=P(O)(O)C(Cc1cn(Cc2ccccc2)nn1)P(=O)(O)O | > 1000
100 | CC(C)=CCC/C(C)=C/CC/C(C)=C/CCC(C)=CCn1cc(CC(P(=O)(O)O)P(=O)(O)O)nn1 (mixture of isomers) | 1000
650 | CC(C)=CCC/C(C)=C/CCC(C)=CCn1cc(CC(P(=O)(O)O)P(=O)(O)O)nn1 (mixture of isomers) | 900
> 2000 | CC(C)=CCCC(C)=CCn1cc(CC(P(=O)(O)O)P(=O)(O)O)nn1 (mixture of isomers) | > 1000
> 1000 | O=P(O)(O)C(O)(Cc1cccnc1)P(=O)(O)O [RISEDRONIC ACID] | 

Structure (SMILES) | IC50 [1] [µM] | IC50 [2] [µM]
O=P(O)(O)C(Cc1cn(Cc2ccc3ccccc3c2)nn1)P(=O)(O)O | > 2000 | > 1000
